In one assay the test system is Nucleic Acid. Briefly: Evaluated for thermal denaturation at pH 4.9 against poly(A)-poly(U) syntheticRNA oligonucleotide. The assay is classed as nucleic-acid assay. In outline:
(§1)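 Polymer (poly(A)·poly(U) or poly(dA)·poly(dT)) at 1.0×10^-4 M in MES buffer (0.01 M MES, 0.001 M EDTA, 0.1 M NaCl), pH set with NaOH to the listed value. Compound added to a final drug:polymer phosphate ratio of 0.3. Absorbance at 260 nm followed while heating at 0.5 °C/min in 1-cm cells. ΔTm is the Tm shift of the complex versus the free polymer.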
Turning to `N#CC1CCN(CCCN2CCC(C#N)CC2)CC1`, the ΔTm turned out to be 0.
For the compound `C1CCN(C2CCN(CCN3CCN(CCN4CCC(N5CCCCC5)CC4)CC3)CC2)CC1`, the ΔTm came out at 22.9.
For the compound `C1CCN(C2CCN(CCCN3CCC(N4CCCCC4)CC3)CC2)CC1`, the ΔTm is 20.7.
For the compound `c1cc(CN2CCN(Cc3ccc(CN4CCNCC4)cc3)CC2)ccc1CN1CCNCC1`, the ΔTm was 15.7.
For the compound `c1cnc(N2CCN(Cc3cccc(CN4CCN(c5ncccn5)CC4)c3)CC2)nc1`, the ΔTm was found to be 0.
Still for that read-out and setting: next, `C1CCN(CCN2CCN(CCN3CCCCC3)CC2)CC1`: 0.3; `OCC1CCCN(CCCN2CCCC(CO)C2)C1` (centres undefined): 0.9.
The same measure, in the same setting: next, `c1cc(CN2CCC(N3CCCCC3)CC2)ccc1CN1CCC(N2CCCCC2)CC1`: 15.4; `c1cc(CN2CCC(C3=NCCN3)CC2)ccc1CN1CCC(C2=NCCN2)CC1`: 20.7; `OCC1CCN(CCCN2CCC(CO)CC2)CC1`: 0.5.
On the same count and under the same terms, to `c1cnc(N2CCN(Cc3ccc(CN4CCN(c5ncccn5)CC4)cc3)CC2)nc1` belongs 0.
`C1CCN(CCCN2CCCCC2)CC1`: the ΔTm turned out to be 0.
Same read-out and setting: next, `C(CN1CCC(C2=NCCN2)CC1)CN1CCC(C2=NCCN2)CC1`: 24.5.
Consider `C(CC1CCNCC1)CC1CCNCC1`, for which the ΔTm is 1.2.
Consider `CN1CCN(CCCN2CCN(C)CC2)CC1`, for which the ΔTm came out at 1.3.

The subject of the next assay is Nucleic Acid. As to the kind of experiment: Evaluated for thermal denaturation at pH 3.9 against poly(A)-poly(U) synthetic RNA oligonucleotide. Type of assay: nucleic-acid assay. In outline: as §1
In the case of `C1CCN(C2CCN(CCN3CCN(CCN4CCC(N5CCCCC5)CC4)CC3)CC2)CC1`, the ΔTm amounted to 34.7.
Still for that read-out and setting: next, `C1CCN(C2CCN(CCCN3CCC(N4CCCCC4)CC3)CC2)CC1`: 22.2; `c1cc(CN2CCN(Cc3ccc(CN4CCNCC4)cc3)CC2)ccc1CN1CCNCC1`: 29.3.
As to `c1ccc(CN2CCN(CCCN3CCN(Cc4ccccc4)CC3)CC2)cc1`, the ΔTm was 2.4.
The same measure, in the same setting: to `c1cc(CN2CCC(N3CCCCC3)CC2)ccc1CN1CCC(N2CCCCC2)CC1` belongs 17.7.
In the case of `c1cc(CN2CCC(C3=NCCN3)CC2)ccc1CN1CCC(C2=NCCN2)CC1`, the ΔTm was 23.3.
On to `C(CN1CCC(C2=NCCN2)CC1)CN1CCC(C2=NCCN2)CC1`, for which the ΔTm worked out at 28.7.
Regarding `CN1CCN(CCCN2CCN(C)CC2)CC1`, the ΔTm is 11.

A further assay concerns Nucleic Acid. As to the kind of experiment: Thermal denaturation at pH 4.9 against poly(A)-poly(dt) synthetic DNA oligonucleotide. Type of assay: nucleic-acid assay. In outline: as §1
For `c1cc(CN2CCC(N3CCCCC3)CC2)ccc1CN1CCC(N2CCCCC2)CC1`, the ΔTm worked out at 6.7.

Another assay relates to Nucleic Acid. As to the kind of experiment: Evaluated for thermal denaturation at pH 3.9 against poly(A)-poly(dt) synthetic DNA oligonucleotide. Type of assay: nucleic-acid assay. In outline: as §1
Turning to `C1CCN(C2CCN(CCN3CCN(CCN4CCC(N5CCCCC5)CC4)CC3)CC2)CC1`, the ΔTm was determined as 10.4.
For the compound `C1CCN(C2CCN(CCCN3CCC(N4CCCCC4)CC3)CC2)CC1`, the ΔTm is 4.1.
Turning to `c1cc(CN2CCN(Cc3ccc(CN4CCNCC4)cc3)CC2)ccc1CN1CCNCC1`, the ΔTm came to 12.
In the case of `c1ccc(CN2CCN(CCCN3CCN(Cc4ccccc4)CC3)CC2)cc1`, the ΔTm turned out to be 0.2.
In the case of `c1cc(CN2CCC(N3CCCCC3)CC2)ccc1CN1CCC(N2CCCCC2)CC1`, the ΔTm was determined as 5.6.
The same measure, in the same setting: next, `c1cc(CN2CCC(C3=NCCN3)CC2)ccc1CN1CCC(C2=NCCN2)CC1`: 8.8; `C(CN1CCC(C2=NCCN2)CC1)CN1CCC(C2=NCCN2)CC1`: 6.1.
Still for that read-out and setting: next, `CN1CCN(CCCN2CCN(C)CC2)CC1`: 0.

Another assay relates to Nucleic Acid. Briefly: Evaluated for thermal denaturation at pH 6.3 against poly(A)-poly(dt) synthetic DNA oligonucleotide. Type of assay: nucleic-acid assay. The method, boiled down: as §1
With `N#CC1CCN(CCCN2CCC(C#N)CC2)CC1`, the ΔTm stood at 0.
Take `C1CCN(C2CCN(CCN3CCN(CCN4CCC(N5CCCCC5)CC4)CC3)CC2)CC1`: the ΔTm worked out at 6.5.
In the case of `OC1CCN(Cc2ccc(CN3CCC(O)CC3)cc2)CC1`, the ΔTm is 0.
With `C1CCN(C2CCN(CCCN3CCC(N4CCCCC4)CC3)CC2)CC1`, the ΔTm came out at 3.3.
Same read-out and setting: next, `c1cc(CN2CCNCC2)ccc1CN1CCNCC1`: 0; `c1cc(CN2CCN(Cc3ccc(CN4CCNCC4)cc3)CC2)ccc1CN1CCNCC1`: 2.3; `c1cnc(N2CCN(Cc3cccc(CN4CCN(c5ncccn5)CC4)c3)CC2)nc1`: 0.
Take `c1ccc(CN2CCN(CCCN3CCN(Cc4ccccc4)CC3)CC2)cc1`: the ΔTm stood at 0.
Same read-out and setting: to `C1CCN(CCN2CCN(CCN3CCCCC3)CC2)CC1` belongs 0.
With `c1cc(CN2CCC(N3CCCCC3)CC2)cc(CN2CCC(N3CCCCC3)CC2)c1`, the ΔTm amounted to 3.3.
The same measure, in the same setting: to `OCC1CCCN(CCCN2CCCC(CO)C2)C1` (centres undefined) belongs 0.
On the same count and under the same terms, to `c1cc(CN2CCC(N3CCCCC3)CC2)ccc1CN1CCC(N2CCCCC2)CC1` belongs 3.5.
Consider `c1cc(CN2CCC(C3=NCCN3)CC2)ccc1CN1CCC(C2=NCCN2)CC1`, for which the ΔTm was determined as 8.7.
For the compound `OCC1CCN(CCCN2CCC(CO)CC2)CC1`, the ΔTm worked out at 0.
On the same count and under the same terms, to `c1cnc(N2CCN(Cc3ccc(CN4CCN(c5ncccn5)CC4)cc3)CC2)nc1` belongs 0; to `C1CCN(CCCN2CCCCC2)CC1`, 0; to `C(CN1CCC(C2=NCCN2)CC1)CN1CCC(C2=NCCN2)CC1`, 6.1.
For `C(CC1CCNCC1)CC1CCNCC1`, the ΔTm amounted to 0.1.
On the same count and under the same terms, to `CN1CCN(CCCN2CCN(C)CC2)CC1` belongs 0.

A further assay relates to Nucleic Acid. Briefly: Thermal denaturation at pH 6.3 against poly(A)-poly(U) synthetic RNA oligonucleotide. The assay is classed as nucleic-acid assay. The method, boiled down: as §1
With `C1CCN(C2CCN(CCN3CCN(CCN4CCC(N5CCCCC5)CC4)CC3)CC2)CC1`, the ΔTm was 7.6.

The subject of another assay is Nucleic Acid. Briefly: Evaluated for thermal denaturation at pH 6.3 against poly(A)-poly(U) synthetic RNA oligonucleotide. Type of assay: nucleic-acid assay. In outline: as §1
Take `N#CC1CCN(CCCN2CCC(C#N)CC2)CC1`: the ΔTm turned out to be 0.
Turning to `OC1CCN(Cc2ccc(CN3CCC(O)CC3)cc2)CC1`, the ΔTm amounted to 0.
On the same count and under the same terms, next, `C1CCN(C2CCN(CCCN3CCC(N4CCCCC4)CC3)CC2)CC1`: 9.8; `c1cc(CN2CCNCC2)ccc1CN1CCNCC1`: 0; `c1cc(CN2CCN(Cc3ccc(CN4CCNCC4)cc3)CC2)ccc1CN1CCNCC1`: 0.
As for `c1cnc(N2CCN(Cc3cccc(CN4CCN(c5ncccn5)CC4)c3)CC2)nc1`, the ΔTm amounted to 0.
On the same count and under the same terms, next, `c1ccc(CN2CCN(CCCN3CCN(Cc4ccccc4)CC3)CC2)cc1`: 0; `C1CCN(CCN2CCN(CCN3CCCCC3)CC2)CC1`: 0; `c1cc(CN2CCC(N3CCCCC3)CC2)cc(CN2CCC(N3CCCCC3)CC2)c1`: 8.
Consider `OCC1CCCN(CCCN2CCCC(CO)C2)C1` (centres undefined), for which the ΔTm amounted to 0.4.
As for `c1cc(CN2CCC(N3CCCCC3)CC2)ccc1CN1CCC(N2CCCCC2)CC1`, the ΔTm turned out to be 8.1.
The same measure, in the same setting: next, `c1cc(CN2CCC(C3=NCCN3)CC2)ccc1CN1CCC(C2=NCCN2)CC1`: 16.2.
On the same count and under the same terms, next, `OCC1CCN(CCCN2CCC(CO)CC2)CC1`: 0.2; `c1cnc(N2CCN(Cc3ccc(CN4CCN(c5ncccn5)CC4)cc3)CC2)nc1`: 0.
`C1CCN(CCCN2CCCCC2)CC1`: the ΔTm was 0.
On to `C(CN1CCC(C2=NCCN2)CC1)CN1CCC(C2=NCCN2)CC1`, for which the ΔTm stood at 18.1.
Same read-out and setting: next, `C(CC1CCNCC1)CC1CCNCC1`: 0; `CN1CCN(CCCN2CCN(C)CC2)CC1`: 0.

A further assay deals with Nucleic Acid. As to the kind of experiment: Evaluated for thermal denaturation at pH 4.9 against poly(A)-poly(dt synthetic DNA oligonucleotide. The assay is classed as nucleic-acid assay. The method, boiled down: as §1
Take `N#CC1CCN(CCCN2CCC(C#N)CC2)CC1`: the ΔTm worked out at 0.
In the case of `C1CCN(C2CCN(CCN3CCN(CCN4CCC(N5CCCCC5)CC4)CC3)CC2)CC1`, the ΔTm was found to be 8.3.
On to `C1CCN(C2CCN(CCCN3CCC(N4CCCCC4)CC3)CC2)CC1`, for which the ΔTm turned out to be 4.5.
Still for that read-out and setting: to `c1cc(CN2CCN(Cc3ccc(CN4CCNCC4)cc3)CC2)ccc1CN1CCNCC1` belongs 5.1; to `c1cnc(N2CCN(Cc3cccc(CN4CCN(c5ncccn5)CC4)c3)CC2)nc1`, 0.
The same measure, in the same setting: next, `C1CCN(CCN2CCN(CCN3CCCCC3)CC2)CC1`: 0.2; `OCC1CCCN(CCCN2CCCC(CO)C2)C1` (centres undefined): 0; `c1cc(CN2CCC(C3=NCCN3)CC2)ccc1CN1CCC(C2=NCCN2)CC1`: 9.5.
Still for that read-out and setting: next, `OCC1CCN(CCCN2CCC(CO)CC2)CC1`: 0.5; `c1cnc(N2CCN(Cc3ccc(CN4CCN(c5ncccn5)CC4)cc3)CC2)nc1`: 0; `C1CCN(CCCN2CCCCC2)CC1`: 0.
For the compound `C(CN1CCC(C2=NCCN2)CC1)CN1CCC(C2=NCCN2)CC1`, the ΔTm was found to be 5.6.
As to `C(CC1CCNCC1)CC1CCNCC1`, the ΔTm was 0.7.
For `CN1CCN(CCCN2CCN(C)CC2)CC1`, the ΔTm was found to be 0.

(Values after ChEMBL document CHEMBL1127629, “Design and synthesis of RNA-specific groove-binding cations: implications for antiviral drug design” (J Med Chem, 1994).)
